# Values joined by “and” are separate entries in the source; they are usually repeats but may differ in a detail not shown here. Identical values can stand only once. Like-named read-outs stand apart in the source and are kept apart here.
# How the values were obtained:
# Gal4-RORα LBD [1] = biological target: T1, Gal4-RORα LBD (Homo sapiens, UniProt P35398); assay: Gal4-RORα LBD cotransfection luciferase assay in HEK293 cells; type: cell-based; details: for effect on constitutive activity: single dose of 10 μM
# T1 sequence (P35398 272-510 limits assumed): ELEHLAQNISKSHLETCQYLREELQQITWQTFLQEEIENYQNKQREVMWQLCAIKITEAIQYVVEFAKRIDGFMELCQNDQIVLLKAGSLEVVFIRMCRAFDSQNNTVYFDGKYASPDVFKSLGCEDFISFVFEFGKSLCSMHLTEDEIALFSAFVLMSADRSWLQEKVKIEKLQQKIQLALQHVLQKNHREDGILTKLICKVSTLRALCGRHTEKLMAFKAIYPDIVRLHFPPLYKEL
# In short: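 Gal4-RORα LBD plasmid transfected into HEK293 cells with Lipofectamine 2000; cells plated 15 × 10^3/well 24 h earlier. […] Dual luciferase read after 24 h; four wells per point, ≥3 repeats. IC50 derived by non-linear regression; dose responses analysed by one-way ANOVA.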
# Gal4-RORγ LBD [2] = biological target: T2, Gal4-RORγ LBD (Homo sapiens, UniProt P51449); assay: Gal4-RORγ LBD cotransfection luciferase assay in HEK293 cells; type: cell-based; details: for effect on constitutive activity: single dose of 10 μM
# T2 sequence (P51449 269-508 limits assumed): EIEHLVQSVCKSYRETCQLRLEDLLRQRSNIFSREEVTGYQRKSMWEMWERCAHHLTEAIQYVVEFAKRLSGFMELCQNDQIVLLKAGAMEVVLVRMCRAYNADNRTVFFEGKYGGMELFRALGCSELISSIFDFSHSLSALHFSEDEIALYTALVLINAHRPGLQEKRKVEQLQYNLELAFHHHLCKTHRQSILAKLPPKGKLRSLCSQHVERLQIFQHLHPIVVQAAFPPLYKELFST
# RORγ LBD = biological target: T3, RORγ LBD (Homo sapiens, UniProt P51449); type: binding
# T3 sequence (P51449 269-508 limits assumed): T2 sequence (P51449 269-508 limits assumed)
# LXRs = details: cited from earlier work
# Gal4-RORγ LBD [3] = biological target: T2, Gal4-RORγ LBD; details: previous study; cited from earlier work
# Gal4-RORα LBD [4] = biological target: T1, Gal4-RORα LBD; details: previous study; cited from earlier work
# RORα LBD = biological target: T4, RORα LBD (Homo sapiens, UniProt P35398); type: binding; details: competition with 3 nM [3H]-25-hydroxycholesterol, Cheng-Prusoff
# T4 sequence (P35398 272-510 limits assumed): T1 sequence (P35398 272-510 limits assumed)
# [5] = biological target: T5, RORα / SRC-2 on BMAL1 promoter (Homo sapiens, UniProt P35398); type: cell-based; details: 10 μM, 24 hours, HepG2
# T5 sequence (P35398 1-523): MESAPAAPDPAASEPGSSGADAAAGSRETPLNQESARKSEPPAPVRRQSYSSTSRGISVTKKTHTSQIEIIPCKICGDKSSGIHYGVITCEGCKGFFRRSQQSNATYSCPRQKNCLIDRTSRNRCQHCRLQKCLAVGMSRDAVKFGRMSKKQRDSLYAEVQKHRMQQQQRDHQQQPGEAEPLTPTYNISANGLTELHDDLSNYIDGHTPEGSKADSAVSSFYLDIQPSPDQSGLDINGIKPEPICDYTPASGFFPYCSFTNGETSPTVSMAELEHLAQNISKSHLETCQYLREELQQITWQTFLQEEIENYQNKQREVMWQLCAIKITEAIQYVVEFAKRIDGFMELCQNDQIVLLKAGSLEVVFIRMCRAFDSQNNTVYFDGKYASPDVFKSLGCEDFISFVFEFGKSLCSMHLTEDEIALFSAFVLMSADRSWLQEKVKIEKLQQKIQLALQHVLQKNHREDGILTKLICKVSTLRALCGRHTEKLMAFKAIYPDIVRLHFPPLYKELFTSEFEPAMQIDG
# In short: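 HepG2 cells (MEM, 10% FBS, 37 °C, 5% CO2) infected with RORα adenovirus for 24 h, then given vehicle or 10 μM test compound for a further 24 h. First IP with anti-FLAG; re-IP with anti-SRC2, anti-RNA Pol II (positive control) or IgG (negative control). Bmal1 promoter amplified by PCR; band intensity averaged over three experiments.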
# full-length RORγ = biological target: T6, full-length RORγ (Homo sapiens, UniProt P51449); type: cell-based; details: 10 μM, HEK293
# T6 sequence (P51449 1-518): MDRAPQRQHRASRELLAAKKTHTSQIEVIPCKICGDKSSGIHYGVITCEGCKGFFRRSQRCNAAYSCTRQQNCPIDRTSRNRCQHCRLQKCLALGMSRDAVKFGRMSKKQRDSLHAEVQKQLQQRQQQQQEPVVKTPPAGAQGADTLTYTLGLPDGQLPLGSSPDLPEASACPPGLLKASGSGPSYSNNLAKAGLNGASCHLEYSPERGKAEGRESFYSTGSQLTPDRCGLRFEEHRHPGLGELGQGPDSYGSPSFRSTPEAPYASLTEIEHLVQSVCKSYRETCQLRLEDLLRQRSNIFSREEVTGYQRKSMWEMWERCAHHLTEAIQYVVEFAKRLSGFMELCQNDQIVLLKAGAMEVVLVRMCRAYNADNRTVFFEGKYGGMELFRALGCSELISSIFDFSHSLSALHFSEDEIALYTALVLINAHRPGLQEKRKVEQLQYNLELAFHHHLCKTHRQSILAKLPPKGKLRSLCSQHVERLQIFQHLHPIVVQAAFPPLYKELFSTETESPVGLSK
# In short: (§1)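 HEK293 cells (DMEM, 10% FBS, 37 °C, 5% CO2) plated at 15 × 10^3 cells/well 24 h before transfection. Lipofectamine 2000 cotransfection of full-length receptor expression vector plus Bmal1 promoter-luciferase reporter. Vehicle or 10 μM test compound added 16 h post-transfection; dual luciferase read 24 h later. Mean ± S.E. of four wells, repeated at least three times; paired t test.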
# full-length RORα = biological target: T7, full-length RORα (Homo sapiens, UniProt P35398); type: cell-based; details: 10 μM, HEK293
# T7 sequence (P35398 1-523): T5 sequence (P35398 1-523)
# In short: as §1
# [6] = tested on: RORα target genes (BMAL1, REV-ERBα); assay: Quantitative PCR of RORα target genes in HepG2 cells; type: cell-based, human; details: 10 μM
# In short: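 HepG2 cells treated with 10 μM test compound, with RORα-targeting siRNA or scrambled control siRNA. Total RNA extracted, reverse-transcribed and quantified by real-time PCR using human BMAL1 and REV-ERBα primers.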
# RORα = biological target: T8, RORα (Homo sapiens, UniProt P35398); assay: RORα cotransfection assay, G6Pase promoter luciferase reporter; type: cell-based; details: 10 μM, HepG2 (Figure 3C legend)
# T8 sequence (P35398 1-523): T5 sequence (P35398 1-523)
smiles,measurement,setting,value
"CC(C)[C@H](O)CC[C@@H](C)[C@H]1CC[C@H]2[C@@H]3CC=C4C[C@@H](O)CC[C@]4(C)[C@H]3CC[C@]12C [24R-OHC, 24R-hydroxycholesterol]",effect on constitutive activity,Gal4-RORα LBD [1],no effect
same,IC50,Gal4-RORγ LBD [2],90 nM
same,effect on constitutive activity,Gal4-RORγ LBD [2]; HEK293,significant decrease in the constitutive activity
same,Ki,RORγ LBD,102 nM
CC(C)CCC[C@@H](C)[C@H]1CC[C@H]2[C@@H]3[C@H](O)C=C4C[C@@H](O)CC[C@]4(C)[C@H]3CC[C@]12C [7α-OHC],affinity for the LXRs,LXRs,no affinity
CC(C)CCC[C@@H](C)[C@H]1CC[C@H]2[C@@H]3C(=O)C=C4C[C@@H](O)CC[C@]4(C)[C@H]3CC[C@]12C [7-ketocholesterol],affinity for the LXRs,LXRs,no affinity
"C[C@H](CC[C@@H]1OC1(C)C)[C@H]1CC[C@H]2[C@@H]3CC=C4C[C@@H](O)CC[C@]4(C)[C@H]3CC[C@]12C [24,25-epoC, 24(S),25 epoxycholesterol]",effect on constitutive activity,Gal4-RORα LBD [1],without having any significant effect
same,IC50,Gal4-RORγ LBD [2],280 nM
same,effect on constitutive activity,Gal4-RORγ LBD [2]; HEK293,suppresses the activity
same,Ki,RORγ LBD,20 nM
C[C@@H](CO)CCC[C@@H](C)[C@H]1CC[C@H]2[C@@H]3CC=C4C[C@@H](O)CC[C@]4(C)[C@H]3CC[C@]12C [27-OHC],effect on activity of RORγ,Gal4-RORγ LBD [3],unable to affect the activity
same,effect on activity of RORα,Gal4-RORα LBD [4],unable to affect the activity
"C[C@H](CCCC(C)(C)O)[C@H]1CC[C@H]2[C@@H]3CC=C4C[C@@H](O)CC[C@]4(C)[C@H]3CC[C@]12C [25-OHC, 25-hydroxycholesterol]",effect on activity of RORα,Gal4-RORα LBD [4],unable to affect the activity
CC(C)CC[C@@H](O)[C@@H](C)[C@H]1CC[C@H]2[C@@H]3CC=C4C[C@@H](O)CC[C@]4(C)[C@H]3CC[C@]12C [22-OHC],effect on activity of RORγ,Gal4-RORγ LBD [3],unable to affect the activity
same,effect on activity of RORα,Gal4-RORα LBD [4],unable to affect the activity
"CC(C)[C@@H](O)CC[C@@H](C)[C@H]1CC[C@H]2[C@@H]3CC=C4C[C@@H](O)CC[C@]4(C)[C@H]3CC[C@]12C [24S-OHC, 24S-hydroxycholesterol]",Ki,RORα LBD,27 nM
same,reduction of SRC-2 recruited versus DMSO control,[5],~50%
same,suppression of Bmal1 driven reporter gene expression,full-length RORγ,20-40%
same,suppression of Bmal1 driven reporter gene expression,full-length RORα,20-40%
same,reduction of transcriptional activity,Gal4-RORα LBD [1]; 10 μM,30 to 40%
same,Maximal suppression,Gal4-RORα LBD [1]; dose-response,~30%
same,IC50,"Gal4-RORα LBD [1]; read-out: IC50 (suppression of transcriptional activity), dose-response",620 nM
same,decrease of BMAL1 mRNA expression,[6],38%
same,decrease of REV-ERBα mRNA expression,[6],33%
same,reduction of transcriptional activity,"Gal4-RORγ LBD [2]; 10 μM, HEK293",30 to 40%
same,Maximal suppression,"Gal4-RORγ LBD [2]; dose-response, HEK293",~30%
same,IC50,"Gal4-RORγ LBD [2]; read-out: IC50 (suppression of transcriptional activity), dose-response, HEK293",1300 nM
same,suppression of G6Pase promoter reporter expression,RORα,approximately 30%
same,Ki,"RORγ LBD; competition with 3 nM [3H]-25-hydroxycholesterol, Cheng-Prusoff",~25 nM and 25 nM

# — article PMC2886165 (Biochimica et biophysica acta, 2010)
